Measurements as given in ChEMBL document CHEMBL3596173, “Structural Requirements for CNS Active Opioid Glycopeptides” (J Med Chem, 2015).
Non-standard residues stand in square brackets, D forms with d. Residues, ends and D or L forms follow the SMILES beside them. *: point of attachment. βGlc = OC[C@H]1O[C@@H](*)[C@H](O)[C@@H](O)[C@@H]1O; Aib = CC(C)(N)C(=O)O

How the values were obtained:
Type in all cases: cell-based
[1] = molecular target: Kappa-type opioid receptor (Homo sapiens, UniProt P41145); test: Displacement of [3H]-U69593 from human kappa opioid receptor expressed in CHO cells after 60 mins by scintillation counting analysis
Kappa-type opioid receptor, sequence (P41145 whole entry): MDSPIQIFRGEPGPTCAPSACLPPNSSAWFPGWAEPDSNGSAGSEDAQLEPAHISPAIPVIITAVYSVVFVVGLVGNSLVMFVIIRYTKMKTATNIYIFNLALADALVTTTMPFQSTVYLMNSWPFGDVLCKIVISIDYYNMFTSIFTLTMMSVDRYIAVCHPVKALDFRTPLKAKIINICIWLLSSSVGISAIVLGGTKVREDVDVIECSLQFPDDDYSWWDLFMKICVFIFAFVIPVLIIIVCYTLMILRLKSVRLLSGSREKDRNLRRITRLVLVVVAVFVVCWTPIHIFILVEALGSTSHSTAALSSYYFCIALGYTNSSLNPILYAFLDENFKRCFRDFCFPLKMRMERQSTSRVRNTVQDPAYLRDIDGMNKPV
Outline: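 Human κ receptor stably expressed in CHO cells was used as a membrane prep. It was incubated with 1 nM (final) [3H]U69,593 for 60 min at 25 °C in 50 mM Tris-HCl pH 7.5, with 10 μM naloxone defining nonspecific binding. Samples were filtered through glass-fiber filters presoaked ≥30 min in 0.1% polyethylenimine, washed cold and scintillation counted. Ki was derived from a log-probit IC50 via IC50/(1+S).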

[2] = molecular target: Mu-type opioid receptor (Homo sapiens, UniProt P35372); test: Displacement of [3H]-DAMGO from human mu opioid receptor expressed in CHO cells after 60 mins by scintillation counting analysis
Mu-type opioid receptor, sequence (P35372 whole entry): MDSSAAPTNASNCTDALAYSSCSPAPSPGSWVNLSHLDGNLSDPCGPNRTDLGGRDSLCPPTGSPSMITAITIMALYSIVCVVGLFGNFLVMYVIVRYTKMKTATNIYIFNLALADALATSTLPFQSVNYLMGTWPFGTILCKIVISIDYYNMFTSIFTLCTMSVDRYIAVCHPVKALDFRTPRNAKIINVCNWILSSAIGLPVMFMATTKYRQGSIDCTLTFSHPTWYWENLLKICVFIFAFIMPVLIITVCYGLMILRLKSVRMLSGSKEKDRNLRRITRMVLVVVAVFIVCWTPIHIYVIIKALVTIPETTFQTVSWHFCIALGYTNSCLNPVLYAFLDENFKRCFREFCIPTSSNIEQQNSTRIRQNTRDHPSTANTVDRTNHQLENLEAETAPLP
Outline: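 Membranes from CHO cells stably expressing human μ receptor were incubated with 0.25 nM (final) [3H]DAMGO in 50 mM Tris-HCl pH 7.5 for 60 min at 25 °C. Bound radioligand was separated by glass-fiber filtration with cold buffer washes and counted by scintillation. IC50 came from a least-squares log-probit fit, and Ki from IC50/(1+S).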

[3] = molecular target: T1, Delta-type opioid receptor (Homo sapiens, UniProt P41143); test: Displacement of [3H]-naltrindole from human delta opioid receptor expressed in CHO cells after 3 hrs by scintillation counting analysis
T1 sequence (P41143 whole entry): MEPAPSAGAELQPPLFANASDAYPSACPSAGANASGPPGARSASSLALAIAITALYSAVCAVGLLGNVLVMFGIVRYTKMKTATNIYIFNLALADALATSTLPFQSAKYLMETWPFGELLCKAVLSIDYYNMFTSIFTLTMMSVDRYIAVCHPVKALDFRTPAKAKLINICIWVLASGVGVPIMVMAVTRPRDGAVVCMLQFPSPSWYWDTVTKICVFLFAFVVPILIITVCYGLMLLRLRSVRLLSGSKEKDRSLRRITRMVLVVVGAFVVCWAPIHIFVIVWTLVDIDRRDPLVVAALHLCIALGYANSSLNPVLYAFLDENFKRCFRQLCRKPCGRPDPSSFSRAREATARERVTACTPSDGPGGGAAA
Outline: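 Binding used CHO-cell membranes bearing human δ receptor and 0.2 nM (final) [3H]naltrindole, incubated 3 h at 25 °C in 50 mM Tris-HCl pH 7.5. Nonspecific binding was defined with 100 μM naloxone. Samples were glass-fiber filtered, washed with cold buffer and scintillation counted. IC50 came from a log-probit least-squares fit and was converted to Ki as IC50/(1+S).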

[4] = molecular target: T1, Delta-type opioid receptor; test: Displacement of [3H]-naltrindole from human delta opioid receptor expressed in CHO cells at 10 uM after 3 hrs by scintillation counting analysis relative to control

Question: `CC(C)C[C@H](NC(=O)[C@H](CO[C@@H]1O[C@H](CO)[C@@H](O)[C@H](O)[C@H]1O)NC(=O)[C@H](CCCCN)NC(=O)[C@H](CC(C)C)NC(=O)[C@H](C)NC(=O)[C@H](CCCCN)NC(=O)[C@H](CCC(=O)O)NC(=O)C(C)(C)NC(=O)[C@H](CC(C)C)NC(=O)[C@H](CC(N)=O)NC(=O)[C@@H]1CCCN1C(=O)CCNC(=O)[C@H](Cc1ccccc1)N(C)C(=O)CNC(=O)[C@@H](C)NC(=O)[C@@H](N)Cc1ccc(O)cc1)C(N)=O` was tested. Which Ki [1] did it give?
Answer: Its Ki is 0.1 µM.

Question: And the Ki [2]?
Answer: Its Ki is 0.0056 µM.

Question: And the Ki [3]?
Answer: The Ki was 1.2 µM.

Question: `CC(C)C[C@H](NC(=O)[C@H](CO[C@@H]1O[C@H](CO)[C@@H](O)[C@H](O)[C@H]1O)NC(=O)[C@H](CCCCN)NC(=O)[C@H](CC(C)C)NC(=O)[C@H](C)NC(=O)[C@H](CC(N)=O)NC(=O)[C@H](CCCCN)NC(=O)C(C)(C)NC(=O)[C@H](CC(C)C)NC(=O)[C@H](CC(N)=O)NC(=O)CNC(=O)CNC(=O)[C@H](Cc1ccccc1)N(C)C(=O)CNC(=O)[C@@H](C)NC(=O)[C@@H](N)Cc1ccc(O)cc1)C(N)=O` was tested. Which Ki [1] did it give?
Answer: Its Ki is 0.011 µM.

Question: What about the Ki [2] of the same compound?
Answer: Its Ki is 0.00024 µM.

Question: And the Ki [3]?
Answer: The Ki was 0.43 µM.

Question: Which Ki [1] does the source give for `CC(C)C[C@H](NC(=O)[C@H](CO[C@@H]1O[C@H](CO)[C@@H](O)[C@H](O)[C@H]1O)NC(=O)[C@H](CCCCN)NC(=O)[C@H](CC(C)C)NC(=O)[C@H](C)NC(=O)[C@H](CCCCN)NC(=O)[C@H](CCC(=O)O)NC(=O)C(C)(C)NC(=O)[C@H](CC(C)C)NC(=O)[C@H](CC(N)=O)NC(=O)CNC(=O)[C@H](CC(C)C)NC(=O)[C@H](Cc1ccccc1)NC(=O)CNC(=O)[C@@H](NC(=O)[C@@H](N)Cc1ccc(O)cc1)[C@@H](C)O)C(N)=O` (H-YTGFLGNL[Aib]EKALKS(βGlc)L-NH2) here?
Answer: Its Ki is 0.014 µM.

Question: What about the Ki [2] of the same compound?
Answer: The Ki was 0.026 µM.

Question: And the Ki [3]?
Answer: Its Ki is 0.031 µM.

Question: Which Ki [1] does the source give for `CC(C)C[C@H](NC(=O)[C@H](CO[C@@H]1O[C@H](CO)[C@@H](O)[C@H](O)[C@H]1O)NC(=O)[C@H](CCCCN)NC(=O)[C@H](CC(C)C)NC(=O)[C@H](C)NC(=O)[C@H](CCCCN)NC(=O)[C@H](CCCCN)NC(=O)C(C)(C)NC(=O)[C@H](CC(C)C)NC(=O)[C@H](CC(N)=O)NC(=O)CNC(=O)CNC(=O)[C@H](Cc1ccccc1)N(C)C(=O)CNC(=O)[C@@H](C)NC(=O)[C@@H](N)Cc1ccc(O)cc1)C(N)=O` here?
Answer: The Ki was 0.43 µM.

Question: What about the Ki [2] of the same compound?
Answer: The Ki was 0.021 µM.

Question: What about the Activity [4] of the same compound?
Answer: Its Activity is 0%.

Question: With `CC(C)C[C@H](NC(=O)[C@H](CO[C@@H]1O[C@H](CO)[C@@H](O)[C@H](O)[C@H]1O)NC(=O)[C@H](CCCCN)NC(=O)[C@H](CC(C)C)NC(=O)[C@H](C)NC(=O)[C@H](CCCCN)NC(=O)[C@H](CCC(=O)O)NC(=O)C(C)(C)NC(=O)[C@H](CC(C)C)NC(=O)[C@H](CC(N)=O)NC(=O)[C@H](C)NC(=O)[C@H](CC(C)C)NC(=O)[C@H](Cc1ccccc1)NC(=O)CNC(=O)[C@@H](NC(=O)[C@@H](N)Cc1ccc(O)cc1)[C@@H](C)O)C(N)=O` (H-YTGFLANL[Aib]EKALKS(βGlc)L-NH2) as the compound, how does the Ki [1] read?
Answer: The Ki was 0.0097 µM.

Question: And the Ki [2]?
Answer: The Ki was 0.039 µM.

Question: And the Ki [3]?
Answer: The Ki was 0.021 µM.

Question: For `CC(C)C[C@H](NC(=O)[C@H](CO[C@@H]1O[C@H](CO)[C@@H](O)[C@H](O)[C@H]1O)NC(=O)[C@H](CCCCN)NC(=O)[C@H](CC(C)C)NC(=O)[C@H](C)NC(=O)[C@H](CCCCN)NC(=O)[C@H](CCC(=O)O)NC(=O)C(C)(C)NC(=O)[C@H](CC(C)C)NC(=O)[C@H](CC(N)=O)NC(=O)[C@@H]1CCCN1C(=O)CNC(=O)[C@H](Cc1ccccc1)N(C)C(=O)CNC(=O)[C@@H](C)NC(=O)[C@@H](N)Cc1ccc(O)cc1)C(N)=O`, which Ki [1] is on record?
Answer: The Ki was 0.045 µM.

Question: What about the Ki [2] of the same compound?
Answer: Its Ki is 0.0032 µM.

Question: What about the Ki [3] of the same compound?
Answer: The Ki was 0.84 µM.

Question: Which results are given for `CC(C)C[C@H](NC(=O)[C@H](CO[C@@H]1O[C@H](CO)[C@@H](O)[C@H](O)[C@H]1O)NC(=O)[C@H](CCCCN)NC(=O)[C@H](CC(C)C)NC(=O)[C@H](C)NC(=O)[C@H](CCCCN)NC(=O)[C@H](CCC(=O)O)NC(=O)C(C)(C)NC(=O)[C@H](CC(C)C)NC(=O)[C@H](CC(N)=O)NC(=O)CNC(=O)CNC(=O)[C@H](Cc1ccccc1)N(C)C(=O)CNC(=O)[C@@H](C)NC(=O)[C@@H](N)Cc1ccc(O)cc1)C(N)=O`?
Answer: Ki [1]: 0.059 µM; Ki [2]: 0.0028 µM; Ki [3]: 1.5 µM

Question: With `CC(C)C[C@H](NC(=O)[C@H](CO[C@@H]1O[C@H](CO)[C@@H](O)[C@H](O)[C@H]1O)NC(=O)[C@H](CCCCN)NC(=O)[C@H](CC(C)C)NC(=O)[C@H](C)NC(=O)[C@H](CCCCN)NC(=O)[C@H](CCC(=O)O)NC(=O)C(C)(C)NC(=O)[C@H](CC(C)C)NC(=O)[C@H](CC(N)=O)NC(=O)CCNC(=O)[C@H](Cc1ccccc1)N(C)C(=O)CNC(=O)[C@@H](C)NC(=O)[C@@H](N)Cc1ccc(O)cc1)C(N)=O` as the compound, how does the Ki [1] read?
Answer: The Ki was 0.2 µM.

Question: And the Ki [2]?
Answer: The Ki was 0.0048 µM.

Question: What about the Ki [3] of the same compound?
Answer: The Ki was 1.4 µM.

Question: With `CC(C)C[C@H](NC(=O)[C@H](CO[C@@H]1O[C@H](CO)[C@@H](O)[C@H](O)[C@H]1O)NC(=O)[C@H](CCCCN)NC(=O)[C@H](CC(C)C)NC(=O)[C@H](C)NC(=O)[C@H](CCCCN)NC(=O)[C@H](CCC(=O)O)NC(=O)C(C)(C)NC(=O)[C@H](CC(C)C)NC(=O)[C@H](CC(N)=O)NC(=O)[C@@H]1CCCN1C(=O)[C@@H]1CCCN1C(=O)[C@H](Cc1ccccc1)N(C)C(=O)CNC(=O)[C@@H](C)NC(=O)[C@@H](N)Cc1ccc(O)cc1)C(N)=O` as the compound, how does the Ki [1] read?
Answer: Its Ki is 0.019 µM.

Question: And the Ki [2]?
Answer: The Ki was 0.015 µM.

Question: And the Ki [3]?
Answer: The Ki was 2.3 µM.

Question: With `CC(C)C[C@H](NC(=O)[C@H](CO[C@@H]1O[C@H](CO)[C@@H](O)[C@H](O)[C@H]1O)NC(=O)[C@H](CCCCN)NC(=O)[C@H](CC(C)C)NC(=O)[C@H](C)NC(=O)[C@H](CCCCN)NC(=O)[C@H](CCC(=O)O)NC(=O)C(C)(C)NC(=O)[C@H](CC(C)C)NC(=O)[C@H](CC(N)=O)NC(=O)[C@H]1CCCN1C(=O)[C@H](CC(C)C)NC(=O)[C@H](Cc1ccccc1)NC(=O)CNC(=O)[C@@H](NC(=O)[C@@H](N)Cc1ccc(O)cc1)[C@@H](C)O)C(N)=O` as the compound, how does the Ki ([1]; cho) read?
Answer: Its Ki is 0.078 µM.

Question: What about the Ki ([2]; cho) of the same compound?
Answer: The Ki was 0.027 µM.

Question: What about the Ki ([3]; cho) of the same compound?
Answer: Its Ki is 0.073 µM.

Question: `CC(C)C[C@H](NC(=O)[C@H](CO[C@@H]1O[C@H](CO)[C@@H](O)[C@H](O)[C@H]1O)NC(=O)[C@H](CC(N)=O)NC(=O)[C@H](CC(C)C)NC(=O)[C@H](C)NC(=O)[C@H](CC(N)=O)NC(=O)[C@H](CC(N)=O)NC(=O)C(C)(C)NC(=O)[C@H](CC(C)C)NC(=O)[C@H](CC(N)=O)NC(=O)CNC(=O)CNC(=O)[C@H](Cc1ccccc1)N(C)C(=O)CNC(=O)[C@@H](C)NC(=O)[C@@H](N)Cc1ccc(O)cc1)C(N)=O` was tested. Which Ki [1] did it give?
Answer: The Ki was 0.34 µM.

Question: And the Ki [2]?
Answer: The Ki was 0.0052 µM.

Question: And the Activity [4]?
Answer: Its Activity is 22%.

Question: Which results are given for `CC(C)C[C@H](NC(=O)[C@H](CO[C@@H]1O[C@H](CO)[C@@H](O)[C@H](O)[C@H]1O)NC(=O)[C@H](CCCCN)NC(=O)[C@H](CC(C)C)NC(=O)[C@H](C)NC(=O)[C@H](CCCCN)NC(=O)[C@H](CCC(=O)O)NC(=O)C(C)(C)NC(=O)[C@H](CC(C)C)NC(=O)[C@H](CC(N)=O)NC(=O)[C@@H]1CCCN1C(=O)[C@H](Cc1ccccc1)N(C)C(=O)CNC(=O)[C@@H](C)NC(=O)[C@@H](N)Cc1ccc(O)cc1)C(N)=O`?
Answer: Ki [1]: 0.34 µM; Ki [2]: 0.0088 µM; Activity [4]: 31%
